# Reference: ChEMBL document CHEMBL5331102, “Novel S1R agonists counteracting NMDA excitotoxicity and oxidative stress: A step forward in the discovery of neuroprotective agents” (Eur J Med Chem, 2023)
# The source made the active and inactive calls. The calls are words filed in the database; no cut-off is given here.
# Tests used:
# [1] = Selectivity index, ratio of Ki for sigma 2 receptor (unknown origin) to Ki for sigma 1 receptor (unknown origin)
# [2] = molecular target: Sigma intracellular receptor 2 (Homo sapiens, UniProt Q5BJF2); assay: Binding affinity to sigma 2 receptor (unknown origin) assessed as inhibition constant
# Outline: (§1)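 Radioligand displacement at S1R with [3H](+)pentazocine (15 nM) and at S2R with [3H]DTG (25 nM); S2R assay includes 1 μM cold (+)pentazocine to mask S1R sites. Bound radioactivity counted by scintillation. IC50 and Hill slope from non-linear Hill fit of competition curves; Ki by Cheng–Prusoff using radioligand concentration and KD from Scatchard plot.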
# [3] = molecular target: T1, Sigma non-opioid intracellular receptor 1 (Homo sapiens, UniProt Q99720); assay: Binding affinity to sigma 1 receptor (unknown origin) assessed as inhibition constant; outline: as §1
# [4] = molecular target: T1, Sigma non-opioid intracellular receptor 1; assay: Displacement of [3H]-(+)-pentazocine from sigma 1 receptor (unknown origin) at 25 nM by scintillation counting analysis; conditions: filed as agonist
# Outline: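 Single-concentration screen at 25 nM test compound against [3H](+)pentazocine (15 nM) at S1R; scintillation counting; result given as % inhibition of control specific binding, i.e. 100 minus measured/control specific binding ×100.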
# [5] = molecular target: Glutamate [NMDA] receptor (Homo sapiens) (UniProt Q05586+Q12879+Q13224+O15399+O60391+Q14957+Q8TCU5); assay: Displacement of [3H]CGP39653 from human NMDAR at 25 nM by scintillation counting analysis; format: protein-complex assay
# Outline: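 NMDA receptor binding with [3H]CGP39653 (5 nM) as radioligand, test compound at 25 nM; displacement read by scintillation counting and reported as % inhibition of control specific binding.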
# [6] = test system: PC-12; assay: Neuroprotective activity in rat PC12 cells assessed as induction of NGF-mediated neurite outgrowth at 0.5 uM in presence of NE-100 by neurite outgrowth assay; format: functional, cell-based
# Outline: (§2)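 PC12 cells stimulated with NGF (2.5 nM) and treated with compound up to 5 μM, alone or after pre-treatment with S1R antagonist NE-100 (3 μM); read-out is percentage of cells bearing neurite sprouts; mean ± SEM of three independent experiments.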
# [7] = test system: PC-12; assay: Neuroprotective activity in rat PC12 cells assessed as induction of NGF-mediated neurite outgrowth at 0.5 uM by neurite outgrowth assay (Rvb=26 +/- 4%); format: functional; outline: as §2
# [8] = Cytotoxicity against human SH-SY5Y cells assessed as reduction in cell viability incubated for 72 hrs by MTT assay; format: toxicity, cell-based
# Outline: (§3)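 SH-SY5Y cells kept in DMEM/10% FBS, 2 mM glutamine, 37 °C, 5% CO2; ~7000 cells/well, after 1 day given compound (six concentrations, 0.1–100 μM; DMSO stocks 10 mM) in 2% FBS medium for 72 h. MTT (0.5% w/v, 2 h), formazan dissolved in DMSO, absorbance read; triplicates, % of untreated control.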
# [9] = test system: SH-SY5Y; assay: Neuroprotective activity in human SH-SY5Y cells assessed as prevention of NMDA induced cytotoxicity by measuring cell viability at 1 to 5 uM incubated for 24 hrs in presence of NMDA by MTT assay; format: functional, cell-based; conditions: dose 1-5 µM
# Outline: (§4)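 SH-SY5Y cells (~7000/well) co-incubated 24 h at 37 °C in 2% FBS medium with toxic stimulus (NMDA 250 μM or oligomycin 2.5 μM) plus compound at 0.1–5 μM. Viability by MTT, expressed as % of control.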
# [10] = test system: SH-SY5Y; assay: Neuroprotective activity in human SH-SY5Y cells assessed as prevention of NMDA induced cytotoxicity by measuring cell viability at 0.1 to 0.5 uM incubated for 24 hrs in presence of NMDA by MTT assay; format: functional, cell-based; conditions: dose 0.1-0.5 µM; outline: as §4
# [11] = test system: SH-SY5Y; assay: Cytotoxicity against human SH-SY5Y cells assessed as reduction in cell viability at 5 uM incubated for 72 hrs by MTT assay; format: toxicity, cell-based; outline: as §3
# Sigma intracellular receptor 2, sequence (Q5BJF2 whole entry): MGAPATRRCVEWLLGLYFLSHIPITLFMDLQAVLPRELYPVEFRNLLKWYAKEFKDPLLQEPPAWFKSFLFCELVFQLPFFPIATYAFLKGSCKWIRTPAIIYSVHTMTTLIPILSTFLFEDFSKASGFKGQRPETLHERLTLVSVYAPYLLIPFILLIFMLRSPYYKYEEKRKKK
# T1 sequence (Q99720 whole entry): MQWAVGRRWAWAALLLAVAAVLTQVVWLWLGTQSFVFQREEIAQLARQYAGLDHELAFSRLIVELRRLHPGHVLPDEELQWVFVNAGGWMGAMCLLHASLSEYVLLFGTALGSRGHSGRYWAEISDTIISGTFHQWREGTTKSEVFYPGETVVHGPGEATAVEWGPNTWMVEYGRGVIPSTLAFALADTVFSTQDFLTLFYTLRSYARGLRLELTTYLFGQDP
SMILES,Ratio Ki [1],Ki [2] [nM],Ki [3] [nM],further results
c1ccc(CC2CCN(CC3CSC4(CCCCC4)S3)CC2)cc1 (configuration not stated),0.4,5,12,–
c1ccc(CN2CCN(CCCOC3CCCCC3)CC2)cc1,–,–,–,Activity [4]: > 95%; Activity [5]: < 11.9%
CN(C)CC1CCOC1(c1ccccc1)c1ccccc1 (configuration not stated) [BLARCAMESINE],–,–,6.3,–
C[C@H](CCN1CCCCC1)c1ccc(-c2ccccc2)cc1,–,–,–,Activity [6]: inactive; Activity [7]: 36%
COc1ccc(CCN2CCN(CCCc3ccccc3)CC2)cc1OC [[11C]SA4503],–,63,–,–
c1ccc(CN2CCN(CCSc3ccccc3)CC2)cc1,–,–,–,Activity [4]: > 95%; Activity [5]: < 11.9%
CC12CC3CC(C)(C1)CC(N)(C3)C2 [MEMANTINE],–,–,–,CC50 at 72 h [8]: 98000 nM; Activity [9]: inactive; Activity [10]: Active; Activity [11]: 70%
CC1(C)SCC(CN2CCC(Cc3ccccc3)CC2)S1 (configuration not stated),24,12,0.5,–
c1ccc(CN2CCN(CCCSC3CCCCC3)CC2)cc1,–,–,–,Activity [4]: > 95%; Activity [5]: < 11.9%

# Now from value to compound, other results behind:
Ratio Ki [1],Ki [2] [nM],Ki [3] [nM],SMILES,further results
43,–,–,c1ccc(CN2CCN(CC3CSCS3)CC2)cc1 (configuration not stated),–
70,91,1.3,c1ccc(CN2CCN(CC3CSC4(CCCCC4)O3)CC2)cc1 (configuration not stated),–
47,35,0.74,c1ccc(CN2CCN(CC3COC4(CCCCC4)O3)CC2)cc1 (configuration not stated),–
